Laboratory results published in article PMC6045484 (ACS Omega, 2018).
Converted amounts (≈) assume the structure as drawn.

What was measured:
P. falciparum (W2) = assay: in vitro antimalarial activity, plasmodial LDH; assay type: cell-based, Plasmodium falciparum; conditions: Plasmodium falciparum, W2, 72 h, read-out: P. falciparum (W2) IC50, CQ-resistant W2 strain, 72 h
In short: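 P. falciparum-infected erythrocytes (2% parasitemia, 2% hematocrit) in RPMI 1640 with 10% human serum and 60 μg/mL amikacin. Exposed to test compound dilutions for 72 h at 37 °C under 90% N2/5% O2/5% CO2. LDH measured with Malstat reagent (30 min, room temperature), then NBT/PES for 1 h in the dark, stopped with 5% acetic acid, read at 650 nm. IC50 from dose-response curves.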

[1] = system: L. donovani promastigotes; assay: in vitro antileishmanial activity, alamarBlue assay; assay type: cell-based, Leishmania donovani; conditions: 48 h; for IC50: read-out: L. donovani IC50, promastigotes, 48 h
C. albicans ATCC90028 = assay: in vitro antifungal activity; assay type: cell-based, Candida albicans; conditions: Candida albicans; for IC50: ATCC90028, read-out: C. albicans IC50; for MFC: ATCC90028, read-out: C. albicans MFC; for MIC: ATCC90028, read-out: C. albicans MIC
In short: (§1)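 Modified NCCLS broth method in Sabouraud dextrose. Inoculum set by OD630 to 1.5 × 10^3 CFU/mL. Test compound serially diluted in 20% DMSO/saline, duplicate wells, up to 20 μg/mL. Incubated 70–74 h at 35 °C; 530 nm read before and after. IC50 is 50% growth inhibition; MIC is no detectable growth. MFC from clear wells subcultured on agar. Amphotericin B control.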

C. neoformans ATCC90113 = assay: in vitro antifungal activity; assay type: cell-based, Cryptococcus neoformans; conditions: Cryptococcus neoformans; for IC50: ATCC90113, read-out: C. neoformans IC50; for MFC: ATCC90113, read-out: C. neoformans MFC; for MIC: ATCC90113, read-out: C. neoformans MIC
In short: as §1

A. fumigatus ATCC 90906 = assay: in vitro antifungal activity; assay type: cell-based, Aspergillus fumigatus; conditions: Aspergillus fumigatus; for IC50: ATCC90906, read-out: A. fumigatus IC50; for MFC: ATCC90906, read-out: A. fumigatus MFC; for MIC: ATCC90906, read-out: A. fumigatus MIC
In short: as §1

SA (ATCC29213) = assay: in vitro antibacterial activity; assay type: cell-based; conditions: Staphylococcus aureus; for IC50: ATCC29213, read-out: IC50 (concentration that affords 50% growth inhibition), SA; for MBC: ATCC29213, read-out: MBC (minimum bactericidal concentration), SA; for MIC: ATCC29213, read-out: MIC, SA
In short: (§2)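 Test compound serially diluted in 20% DMSO/saline and plated in duplicate, up to 20 μg/mL. Inoculum in cation-adjusted Mueller–Hinton broth, pH 7.3, set by OD630 to 5 × 10^5 CFU/mL. Incubated 16–20 h at 35 °C; 530 nm read before and after. IC50 is 50% growth inhibition; MIC is no detectable growth. MBC from clear wells subcultured on agar. Ciprofloxacin control.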

MRSA (ATCC33591) = assay: in vitro antibacterial activity; assay type: cell-based, methicillin-resistant Staphylococcus aureus; conditions: Staphylococcus aureus, ATCC33591|MRSA, read-out: MIC, MRSA
In short: as §2

[2] = system: M. intracellulare (ATCC23068); assay: in vitro antibacterial activity, modified alamarBlue procedure; assay type: cell-based, Mycobacterium intracellulare; conditions: Mycobacterium intracellulare; for IC50: ATCC23068, read-out: IC50 (concentration that affords 50% growth inhibition), M. intracellulare; for MBC: ATCC23068, read-out: MBC (minimum bactericidal concentration), M. intracellulare; for MIC: ATCC23068, read-out: MIC, M. intracellulare
In short: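 Modified alamarBlue microplate method. Test compound serially diluted in 20% DMSO/saline, duplicate wells, up to 20 μg/mL. Inoculum 2.0 × 10^6 CFU/mL in Middlebrook 7H9 with OADC, pH 7.3, containing 5% alamarBlue. Incubated 70–74 h at 37 °C, 10% CO2; fluorescence 544ex/590em read before and after. MIC: no blue-to-pink change. MBC by subculturing blue wells on agar. Ciprofloxacin control.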

P. falciparum (D6) = assay: in vitro antimalarial activity, plasmodial LDH; assay type: cell-based, Plasmodium falciparum; conditions: Plasmodium falciparum, D6, 72 h, read-out: P. falciparum (D6) IC50
[3] = system: SK-MEL, KB, BT-549, SK-OV-3, VERO and LLC-PK1 cells; assay: cytotoxicity, neutral red uptake assay; assay type: cell-based, mammalian; conditions: highest test concentration 4760 ng/mL
In short: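 Cells seeded at 25 000/well and allowed 24 h to reach confluence. Test compound was then added and incubated 48 h. Viable cells were counted by a modified neutral red uptake method. The panel was four human cancer lines and two noncancerous mammalian kidney lines. Doxorubicin served as positive control and DMSO as negative control.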

| SMILES | IC50 (P. falciparum (W2)) [µg/mL] | IC50 (C. albicans ATCC90028) [µg/mL] | MFC (C. albicans ATCC90028) [µg/mL] | MIC (C. albicans ATCC90028) [µg/mL] | IC50 (C. neoformans ATCC90113) [µg/mL] | MFC (C. neoformans ATCC90113) [µg/mL] | MIC (C. neoformans ATCC90113) [µg/mL] | IC50 (A. fumigatus ATCC 90906) [µg/mL] | MFC (A. fumigatus ATCC 90906) [µg/mL] | MIC (A. fumigatus ATCC 90906) [µg/mL] | IC50 (SA (ATCC29213)) [µg/mL] | MBC (SA (ATCC29213)) [µg/mL] | MIC (SA (ATCC29213)) [µg/mL] | MIC (MRSA (ATCC33591)) [µg/mL] | IC50 [2] [µg/mL] | MBC [2] [µg/mL] | MIC [2] [µg/mL] | IC50 (P. falciparum (D6)) [µg/mL] | cytotoxicity CTX [3] | other results |
| --- | --- | --- | --- | --- | --- | --- | --- | --- | --- | --- | --- | --- | --- | --- | --- | --- | --- | --- | --- | --- |
| C[C@@H]1CC[C@H]2[C@@H](C)C(=O)O[C@@H]3O[C@@]4(C)CC[C@@H]1[C@]32OO4 [ART, artemisinin, reference compound] | 0.009 (≈ 0.0319 µM) | – | – | – | – | – | – | – | – | – | – | – | – | – | – | – | – | – | – | – |
| C[C@@H]1[C@H](O)[C@@H](C)/C=C/C=C/C=C/C=C/C=C/C=C/C=C/[C@H](O[C@@H]2O[C@H](C)[C@@H](O)[C@H](N)[C@@H]2O)C[C@@H]2O[C@](O)(C[C@@H](O)C[C@@H](O)[C@H](O)CC[C@@H](O)C[C@@H](O)CC(=O)O[C@H]1C)C[C@H](O)[C@H]2C(=O)O [amphotericin B (AMP), amphotericin B, reference compound] | – | 0.17 (≈ 0.184 µM) | 1.25 (≈ 1.35 µM) | 0.63 (≈ 0.682 µM) | 0.3 (≈ 0.325 µM) | 0.63 (≈ 0.682 µM) | 0.63 (≈ 0.682 µM) | 0.68 (≈ 0.736 µM) | 2.5 (≈ 2.71 µM) | 1.25 (≈ 1.35 µM) | – | – | – | – | – | – | – | – | – | IC50 ([1]; Leishmania donovani): 0.1 µg/mL (≈ 0.108 µM); IC90 ([1]; Leishmania donovani, read-out: L. donovani IC90, promastigotes, 48 h): 0.3 µg/mL (≈ 0.325 µM) |
| O=C(O)c1cn(C2CC2)c2cc(N3CCNCC3)c(F)cc2c1=O [ciprofloxacin, reference compound] | – | – | – | – | – | – | – | – | – | – | 0.13 (≈ 0.392 µM) | 1 (≈ 3.02 µM) | 0.5 (≈ 1.51 µM) | 0.25 (≈ 0.754 µM) | 0.28 (≈ 0.845 µM) | 1 (≈ 3.02 µM) | 0.5 (≈ 1.51 µM) | – | – | – |
| CCCCOc1c(OC)cc(NC(C)CCCN)c2nc(C(C)(C)C)ccc12 (stereo not drawn) [compound 45, N^4-(5-Butoxy-2-tert-butyl-6-methoxyquinolin-8-yl)pentane-1,4-diamine] | 3.3 (≈ 8.51 µM) | > 20 | > 20 | > 20 | > 20 | > 20 | > 20 | > 20 | > 20 | > 20 | > 20 | > 20 | > 20 | > 20 | > 20 | > 20 | > 20 | > 4.76 | NC (NC, not cytotoxic up to 4760 ng/mL (4.76 μg/mL)) | – |
| CCCCOc1c(OC)cc(NC(C)CCCNC(=O)C(N)CCCCN)c2nc(C(C)(C)C)ccc12 (stereo not drawn) [compound 90, 2,6-Diamino-N-(4-(5-butoxy-2-tert-butyl-6-methoxyquinolin-8-ylamino)pentyl)-hexanamide] | 2.9 (≈ 5.62 µM) | > 20 | > 20 | > 20 | > 20 | > 20 | > 20 | > 20 | > 20 | > 20 | > 20 | > 20 | > 20 | > 20 | > 20 | > 20 | > 20 | 4.7 (≈ 9.11 µM) | NC (NC, not cytotoxic up to 4760 ng/mL (4.76 μg/mL)) | – |
| CCCCOc1c(OC)cc(NC(C)CCCNC(=O)C(N)CCCN)c2nc(C(C)(C)C)ccc12 (stereo not drawn) [compound 91, 2,5-Diamino-N-(4-(5-butoxy-2-tert-butyl-6-methoxyquinolin-8-ylamino)pentyl)-pentanamide] | 1.3 (≈ 2.59 µM) | > 20 | > 20 | > 20 | > 20 | > 20 | > 20 | > 20 | > 20 | > 20 | > 20 | > 20 | > 20 | > 20 | > 20 | > 20 | > 20 | 2.8 (≈ 5.58 µM) | NC (NC, not cytotoxic up to 4760 ng/mL (4.76 μg/mL)) | – |
| N=C(N)c1ccc(OCCCCCOc2ccc(C(=N)N)cc2)cc1 [pentamidine, reference compound] | – | – | – | – | – | – | – | – | – | – | – | – | – | – | – | – | – | – | – | IC50 ([1]; Leishmania donovani): 1.4 µg/mL (≈ 4.11 µM); L. donovani IC50 ([1]; promastigotes): 1.1 µg/mL |
